The sample as a whole holds a higher share of hits than the screen did.
H69AR inhibit = growth inhibitors of human H69AR lung tumor cells; actives 6% (n = 85,000); AID 598; H69AR lung tumor viability, ATP luminescence, 72 h; stronger effect = lower value; viability, % at 10 µM;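 active = viability at or below 40%; inactive = viability above 40%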;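 note: multidrug resistant small cell line overexpressing MRP-1 efflux transporter; 100% = mean luminescence of untreated control wells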
Fibroblast inh = blocks proliferation of human lung fibroblasts; AID 719; LL 47 human lung fibroblast viability, ATP luminescence; stronger effect = lower value; actives 1.1% (n = 85,000); viability, % at 10 µM;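 active = viability at or below 50% in the single dose screen; inactive = viability above 50%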;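 note: compound exposure lasted 72 h before the ATP readout; 100% = median luminescence of untreated cell-only wells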
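Material: human lung fibroblast line LL 47, low passage; Evaluation: viability percentage against median untreated-cell control; Buffer or medium: 15% FBS in IMEM; Incubation: 72 h compound exposure at 37 °C after overnight plating; Dosing: 0.1% DMSO in all compound wells; Measured by: CellTiter-Glo luminescence.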
HUVEC prolif 384 = blocks proliferation of human endothelial cells; HUVEC proliferation, CellTiter-Glo luminescence, 72 h; stronger effect = lower value; viability, % at 10 µM (by protocol); actives 1.1% (n = 86,000); AID 648;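 active = viability at or below 30%; inactive = viability above 30%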;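 note: 100% = median luminescence of DMSO-only cell control wells on each plate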
PTEN del growth = PTEN-deleted cell growth suppression. HCT116 PTEN-null viability, CellTiter-Glo, 60 h; stronger effect = lower value. viability, % at 10 µM. actives 1.2% (n = 140,000). AID 827;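 active = viability at or below a set limit, 4 SD under the median of all tested compounds, cut at about 3.7% in these data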;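 note: PTEN knockout HCT116 line with beta catenin targeted HCT116 as companion control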
bCat KO growth = beta-catenin-lacking colon tumor cell growth suppression. AID 818. actives 1.5% (n = 140,000). HCT116 beta-catenin knockout viability, CellTiter-Glo, 60 h; stronger effect = lower value. viability, % at 10 µM;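 active = viability at or under a set limit, the compound median less 4 SD, cut at about 6% in these data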;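 note: 0% = Hyamine 1622 control at 20 µM and 100% = untreated cell control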
* hit, by the source's call; / = not tested or not shown.

SMILES | H69AR inhibit | Fibroblast inh | HUVEC prolif 384 | PTEN del growth | bCat KO growth
N/C(=N\c1nc2ccccc2o1)NC(=O)c1ccccc1F | 75 | 104 | 92 | 92 | 101
COC(=O)c1cc(=O)n(Cc2ccc3c(c2)OCO3)c(=Nc2ccccc2)s1 | 12* | 89 | 54 | 15 | 21
C=C(C)COc1ccc(-c2nc(N)ncc2Oc2ccc(OC)cc2)c(O)c1 | 73 | 85 | 87 | 64 | 85
O=C(O)c1cccc(Nc2nc(N3CCOCC3)nc(N3CCOCC3)n2)c1 | 89 | 107 | 94 | 107 | 105
CCOc1cc2[nH]c(=S)n(CCc3ccc(OC)c(OC)c3)c(=O)c2cc1OCC | 3.0* | 17* | 16* | 36 | 20
CC1(C)C([N+](=O)[O-])C(c2ccc(Cl)cc2)NC(c2ccc(Cl)cc2)C1[N+](=O)[O-] (configuration not stated) | / | / | / | 63 | 59
O=S(=O)(c1ccc(F)cc1)N(CCO)CC(O)Cn1c2ccccc2c2ccccc21 (configuration not stated) | 13* | 99 | 55 | 76 | 84
CCOC(=O)c1ccc(Oc2cc(C)nc(SC)n2)cc1 | 22* | 80 | 62 | 17 | 19
Cc1cccc(C=Nc2ccccc2C(N)=O)c1 | 23* | 58 | 63 | 24 | 22
COc1cc(C(=O)O/N=C2\C=CC(=O)C(C)=C2)cc(OC)c1OC | / | / | / | 1.4* | 1.5*
CCOc1ccc2nc(NS(=O)(=O)Cc3ccccc3)sc2c1 | 21* | 62 | 52 | 14 | 11
O=C(Cc1cccs1)N1CCN(S(=O)(=O)c2ccc(Br)cc2)CC1 | / | / | / | 89 | 84
O=C1/C(=C/c2ccc([N+](=O)[O-])cc2)C=C(c2ccccc2)N1c1ccc(O)cc1 | 26* | 54 | 9.9* | 2.2* | 2.2*
C=CCn1c(SCC(=O)c2[nH]c(C)c(C(=O)OC)c2C)nc2scc(-c3ccc(OC)c(OC)c3)c2c1=O | / | / | / | 2.5* | 4.1*
CCOC(=O)c1cnc(SCC(=O)Nc2sc(C)c(C)c2C#N)nc1N | 94 | 52 | 61 | 3.1* | 2.8*
COc1ccc(OC)c(N=CC2=C(O)CC(C)(C)CC2=O)c1 | 94 | 97 | 96 | 86 | 88
Cc1c(C(=O)OCCOC(C)C)[nH]c2c1C(=O)CC(c1ccco1)C2 (configuration not stated) | 42 | 64 | 57 | 13 | 12
NNC1=N[C@H]2CS(=O)(=O)C[C@H]2S1 | / | / | / | 91 | 99
CCNc1ccc(Br)cc(C(=O)/C=C/c2ccc(Cl)cc2)c1=O | / | / | / | 4 | 7
CNC(=O)COC(=O)c1cc(NC(=O)c2ccco2)c(OC)c(OC)c1 | / | / | / | 99 | 86
CC1(c2ccccc2)CC(C)(C)N2C(=O)C3(C(C#N)=C(N)Oc4cc(O)ccc43)c3cccc1c32 (configuration not stated) | 80 | 101 | 13* | 1.5* | 1.4*
CCOC(=O)N1CCC(NC(=O)c2cc3c(-c4cccc(OC)c4)nn(C)c3s2)CC1 | 10* | 93 | 75 | 75 | 82
Cc1nn(-c2ccccc2)c2c1C(c1ccc([N+](=O)[O-])cc1)N1C(=N2)C(=O)Nc2ccccc21 (configuration not stated) | / | / | / | 32 | 42
Cc1cc(C)cc(NC(=O)NC2CCN(CC(=O)Nc3c(C)cc(C)cc3C)CC2)c1 | 81 | 125 | 79 | / | /
COc1ccccc1/C=C/C(=O)c1ccc(NC(C)=O)cc1 | / | / | / | 17 | 15
SMILES | H69AR inhibit | Fibroblast inh | HUVEC prolif 384 | PTEN del growth | bCat KO growth
COCCN1C(=O)N[C@@H](c2ccc(Br)cc2)C(C(C)=O)=C1C | / | / | / | 98 | 100
CCC(C(=O)O/N=C(\N)c1ccccc1)c1ccccc1 (configuration not stated) | 1.2* | 74 | 75 | 93 | 85
CCCCCCc1cc2cc(C(=O)Nc3ccc(OC)cc3)c(=O)oc2cc1O | / | / | / | 57 | 66
Cc1c2c(n3c(nc4ccccc43)c1C#N)N(Cc1ccccn1)CC2 | 70 | 92 | 85 | / | /
C=CCn1c(SCC(=O)c2[nH]c(C)c(C(C)=O)c2C)nnc1-c1ccncc1 | 87 | 108 | 111 | 78 | 80
O=C(COC(=O)C1CCN(S(=O)(=O)c2ccc3c(c2)OCCO3)CC1)Nc1ccc(C(F)(F)F)cc1 | / | / | / | 84 | 81
Cc1ccc2cc3c(NC(=O)c4ccco4)nn(CC(C)C)c3nc2c1 | 35* | 86 | 52 | 87 | 76
CC(C)Oc1ccccc1C1CC(=O)Nc2cc3c(cc21)OCCO3 (configuration not stated) | 27* | 55 | 55 | 20 | 14
O=C1c2ccccc2C2=Nc3ccccc3SC(c3cccc(F)c3)C12 (configuration not stated) | / | / | / | 3.5* | 2.2*
COC(=O)C(C)(C)ONC(=O)Nc1ccc(C)cc1 | / | / | / | 101 | 94
Cc1cc(Cl)c(S(=O)(=O)N2CCN(c3ccc(F)cc3)CC2)cc1OCC(=O)NC1CCCCC1 | 36* | 94 | 79 | 12 | 9
Cc1cc(=O)n2c3c(sc2n1)C(=O)N(Cc1ccccc1)C3=O | 1.1* | 67 | 74 | 91 | 95
COc1ccc(-c2cc(N)n(S(=O)(=O)c3c(F)c(F)c(F)c(F)c3F)n2)cc1OC | 1.4* | 2.6* | 2.2* | 2.1* | 5.7*
CC1CCCC(C)N1S(=O)(=O)c1ccc(S(=O)(=O)NCc2ccccc2)cc1 (configuration not stated) | 36* | 46* | 90 | 41 | 58
C#CCn1c(S(=O)(=O)Cc2ccc(OC)cc2)nc(-c2ccccc2)c1-c1ccccc1 | / | / | / | 50 | 51
CC1(C)SC(=S)N(NC(=O)Nc2cccc3ccccc23)C1N(O)C(=O)Nc1ccccc1 (configuration not stated) | / | / | / | 59 | 59
Cc1ccc(NC2=C(Cl)C(=O)c3ccccc3C2=O)cc1 | / | / | / | 0.8* | 0.9*
CC(C)(C)C(C(Oc1ccc(Cl)cc1)n1cncn1)n1nnnc1C(c1cccc(Cl)c1)N1CCCCC1 (configuration not stated) | 12* | 96 | 55 | 15 | 5.7*
CCn1ncc(C2=NOC(C(=O)Nc3cc(OC)c(Cl)cc3OC)C2)c1C (configuration not stated) | 39* | 97 | 92 | 102 | 99
CCOc1cc(C)nc(NCCc2ccc(OC)c(OC)c2)n1 | 93 | 101 | 119 | 98 | 98
CCOC(=O)c1c(CSc2nc(C)cc(C)c2C#N)n(C)c2cc(Br)c(OC(C)=O)cc12 | / | / | / | 38 | 30
CCOC(=O)C1=C(c2ccccc2)O/C(=C(/C#N)C(F)(F)F)S1 | 1.7* | 2.5* | 10* | 7 | 8
